Tests used:
Cannabinoid receptor 2 = Cannabinoid receptor 2 (Homo sapiens, UniProt P34972); assay: Displacement of [3H]CP-55940 from human recombinant CB2R expressed in CHO cells; type: cell-based
Method in brief: (§1)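 Radioligand competition used 0.5 nM [³H]CP55940 with recombinant human CB1R-CHO or CB2R-CHO membranes. Bound and free ligand were separated by filtration, and IC₅₀ came from nonlinear curve fitting.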

Cannabinoid receptor 1 [1] = molecular target: T1, Cannabinoid receptor 1 (Homo sapiens, UniProt P21554); assay: Displacement of [3H]CP-55940 from human recombinant CB1R expressed in CHO cells; type: cell-based; method in brief: as §1
T1 sequence (P21554 whole entry): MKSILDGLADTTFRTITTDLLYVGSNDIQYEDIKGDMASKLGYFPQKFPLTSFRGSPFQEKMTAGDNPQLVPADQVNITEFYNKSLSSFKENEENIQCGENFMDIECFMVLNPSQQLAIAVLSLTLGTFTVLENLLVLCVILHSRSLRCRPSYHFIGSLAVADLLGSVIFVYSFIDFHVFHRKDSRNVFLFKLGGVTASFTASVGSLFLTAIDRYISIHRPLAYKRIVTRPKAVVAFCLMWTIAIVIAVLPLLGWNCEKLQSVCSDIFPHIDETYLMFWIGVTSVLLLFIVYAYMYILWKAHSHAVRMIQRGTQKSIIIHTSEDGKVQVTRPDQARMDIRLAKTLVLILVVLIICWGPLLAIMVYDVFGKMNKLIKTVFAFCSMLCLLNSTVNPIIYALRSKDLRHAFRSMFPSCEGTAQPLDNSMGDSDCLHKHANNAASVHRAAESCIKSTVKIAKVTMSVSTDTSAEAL

Cannabinoid receptor 1 [2] = molecular target: T1, Cannabinoid receptor 1; assay: Inverse agonist activity at human recombinant CB1R expressed in CHO cells assessed as increase in forskolin-stimulated cAMP level; type: functional, cell-based
Method in brief: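 Recombinant CB1R-CHO cells were incubated with test compound across a range of concentrations, plus forskolin and the phosphodiesterase inhibitor IBMX. Buffer was Earle's balanced salt solution with 5 mM MgCl₂, 10 mM HEPES pH 7.3 and 1 mg/mL BSA, for 30 min at room temperature, with cAMP read out.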

Chain of Cannabinoid receptor 2 (P34972 whole entry): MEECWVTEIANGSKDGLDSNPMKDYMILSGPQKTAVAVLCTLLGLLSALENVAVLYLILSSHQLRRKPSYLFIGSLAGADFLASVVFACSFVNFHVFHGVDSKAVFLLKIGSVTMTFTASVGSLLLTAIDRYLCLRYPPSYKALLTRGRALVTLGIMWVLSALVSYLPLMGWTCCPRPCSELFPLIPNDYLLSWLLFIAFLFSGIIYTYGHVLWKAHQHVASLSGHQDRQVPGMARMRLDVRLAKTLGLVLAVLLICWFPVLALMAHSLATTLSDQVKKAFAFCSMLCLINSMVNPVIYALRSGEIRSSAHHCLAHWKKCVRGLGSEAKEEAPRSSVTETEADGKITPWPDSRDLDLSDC

Row | Compound | IC50 (Cannabinoid receptor 2) [nM] | IC50 (Cannabinoid receptor 1 [1]) [nM] | EC50 (Cannabinoid receptor 1 [2]) [nM]
1 | O=C([C@@H]1C[C@H]1c1ccc(C(F)(F)F)cc1)N1CCN(S(=O)(=O)c2cc(-n3cccn3)cc(C(F)(F)F)c2)CC1 | > 10000 | 0.7 | –
2 | Cc1nnc(-c2cc(C(F)(F)F)cc(S(=O)(=O)N3CCN(C(=O)[C@@H]4C[C@H]4c4ccc(C(F)(F)F)cc4)CC3)c2)[nH]1 | > 10000 | 10 | –
3 | CC(C)Oc1cc(C(F)(F)F)cc(S(=O)(=O)N2CCN(C(=O)[C@@H]3C[C@H]3c3ccc(C(F)(F)F)cc3)CC2)c1 | – | 0.3 | –
4 | O=C(Cc1ccc(C(F)(F)F)cc1)N1CC(NS(=O)(=O)c2cc(C(F)(F)F)cc(C(F)(F)F)c2)C1 | – | > 10000 | > 10000
5 | O=C([C@@H]1C[C@H]1c1ccc(C(F)(F)F)cc1)N1CCN(S(=O)(=O)c2cc(-c3cn[nH]c3)cc(C(F)(F)F)c2)CC1 | > 10000 | 9 | –
6 | C[C@@H]1CN(S(=O)(=O)c2cccc3ccccc23)C[C@H](C)N1C(=O)C1CCCCC1 | – | 2800 | 8
7 | O=C(C1CC1)N1CCN(S(=O)(=O)c2cc(Cl)cc(Cl)c2)CC1 | – | 780 | 5
8 | CC(C)(O)c1cc(C(F)(F)F)cc(S(=O)(=O)N2CCN(C(=O)[C@@H]3C[C@H]3c3ccc(C(F)(F)F)cc3)CC2)c1 | > 10000 | 8 | –
9 | N#Cc1ccc(CC(=O)N2CCN(S(=O)(=O)c3cc(Cl)cc(Cl)c3)CC2)cc1 | – | – | 0.5
10 | CC(C)(C(=O)N1CCN(S(=O)(=O)c2cc(Cl)cc(Cl)c2)CC1)c1ccccc1 | – | 230 | 2.8
11 | CC(C(=O)N1CCN(S(=O)(=O)c2cc(Cl)cc(Cl)c2)CC1)c1ccc(C(F)(F)F)cc1 (stereo in doubt; 20a) | – | 20 | 1.5
12 | O=C(Cc1ccc(C(F)(F)F)cc1)N1CCN(S(=O)(=O)c2cc(Cl)cc(Cl)c2)CC1 | – | 16 | 0.5
13 | O=C([C@@H]1C[C@H]1c1ccc(C(F)(F)F)cc1)N1CCN(S(=O)(=O)c2cc(-c3c[nH]nn3)cc(C(F)(F)F)c2)CC1 | > 10000 | 3 | –
14 | O=C(C1CC1)N1CCN(S(=O)(=O)c2c(Cl)cc(Cl)cc2Cl)CC1 | – | 9700 | 1500
15 | O=C(Cc1ccc(C(F)(F)F)cc1)N1CCN(S(=O)(=O)c2cc(C(F)(F)F)cc(C(F)(F)F)c2)C1 | – | > 10000 | > 10000
16 | O=C(Cc1ccccn1)N1CCN(S(=O)(=O)c2cc(Cl)cc(Cl)c2)CC1 | – | 3000 | 40
17 | O=C(Cc1ccc(C(F)(F)F)cc1)N1CCN(S(=O)(=O)c2cc(Br)cc(C(F)(F)F)c2)CC1 | > 10000 | 6 | 1
18 | CN(C)C(=O)Oc1cc(C(F)(F)F)cc(S(=O)(=O)N2CCN(C(=O)[C@@H]3C[C@H]3c3ccc(C(F)(F)F)cc3)CC2)c1 | – | 2 | –
19 | CCOC(=O)Oc1cc(C(F)(F)F)cc(S(=O)(=O)N2CCN(C(=O)[C@@H]3C[C@H]3c3ccc(C(F)(F)F)cc3)CC2)c1 | – | 8 | –
20 | O=C(C1CC1)N1CCN(S(=O)(=O)c2ccc(Cl)cc2)CC1 | – | 3500 | > 10000
21 | O=C([C@@H]1C[C@H]1c1ccc(C(F)(F)F)cc1)N1CCN(S(=O)(=O)c2cc(O)cc(C(F)(F)F)c2)CC1 | – | 6 | –
22 | O=C(C1CC1)N1CCN(S(=O)(=O)c2cc(Cl)c(Cl)cc2Cl)CC1 | – | 9700 | 1500
23 | O=C([C@@H]1C[C@H]1c1ccc(C(F)(F)F)cc1)N1CCN(S(=O)(=O)c2cc(-c3n[nH]c(=O)o3)cc(C(F)(F)F)c2)CC1 | > 10000 | 100 | –
24 | O=C(Cc1ccccc1C(F)(F)F)N1CCN(S(=O)(=O)c2cc(Cl)cc(Cl)c2)CC1 | – | 470 | 2.2
25 | COC(=O)c1cc(C(F)(F)F)cc(S(=O)(=O)N2CCN(C(=O)Cc3ccc(C(F)(F)F)cc3)CC2)c1 | > 10000 | 5 | 1
26 | O=C([C@@H]1C[C@H]1c1ccc(C(F)(F)F)cc1)N1CCN(S(=O)(=O)c2cc(-n3ccnn3)cc(C(F)(F)F)c2)CC1 | > 10000 | 50 | –
27 | O=C(C1CCCCC1)N1CCN(S(=O)(=O)c2cccc3ccccc23)CC1c1ccccc1 (configuration not stated) | – | 9000 | 600
28 | O=C(C1CC1)N1CCN(S(=O)(=O)c2cc(Cl)ccc2Cl)CC1 | – | 6400 | 90
29 | CC1CN(C(=O)C2CCCCC2)CCN1S(=O)(=O)c1cccc2ccccc12 (configuration not stated) | – | 4700 | 180
30 | O=C1CSC(c2cc(C(F)(F)F)cc(S(=O)(=O)N3CCN(C(=O)[C@@H]4C[C@H]4c4ccc(C(F)(F)F)cc4)CC3)c2)=N1 | > 10000 | 10 | –

From ChEMBL document CHEMBL1153427, “1-Sulfonyl-4-acylpiperazines as selective cannabinoid-1 receptor (CB1R) inverse agonists for the treatment of obesity” (J Med Chem, 2009)
